Experimental data as given in PMC5831399 (Cell chemical biology, 2017).

Experiments:
Assay type in all cases: cell-based
EGFR = EGFR (Homo sapiens, UniProt P00533); assay: EGFR degradation, immunoblot of treated cells; details: Figure S2, cell line not given
L858R EGFR = L858R EGFR (Homo sapiens, UniProt P00533, L858R); assay: L858R EGFR degradation, immunoblot in H3255 cells; details: 24 hours
Method in brief: (§1)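 Cells cultured in RPMI-1640 with 10% FBS and 1% penicillin-streptomycin at 37°C, 5% CO2. They were treated for 24 hours with increasing concentrations of a gefitinib-based PROTAC. Cells were lysed in Tris pH 7.5/NP-40/deoxycholate buffer with phosphatase and protease inhibitors, then cleared at 16,000 × g. Protein was normalised by BCA, resolved by 8% SDS-PAGE, blotted to nitrocellulose, detected by ECL and quantified by densitometry.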

exon 19 del EGFR = exon 19 del EGFR (Homo sapiens, UniProt P00533, DEL746-750); assay: Exon 19 deletion EGFR degradation, immunoblot in HCC827 cells; details: 24 hours
Method in brief: as §1

COc1cc2ncnc(Nc3ccc(F)c(Cl)c3)c2cc1OCCCCCOCCOCCC(=O)N[C@H](C(=O)N1C[C@H](O)C[C@H]1C(=O)NCc1ccc(-c2scnc2C)cc1)C(C)(C)C [Compound 3]
WT EGFR degradation (EGFR): sparing the WT EGFR
degradation of L858R EGFR (L858R EGFR): enabled the degradation
degradation of exon-19 deletion EGFR (exon 19 del EGFR): enabled the degradation
